# CHOP UPR activ: activators of apoptotic arm of unfolded protein response (CHOP). CHO-CHOP luciferase reporter, UPR activation, luminescence; percent of tunicamycin response over DMSO baseline. activation, % at 10 µM. 330,000 compounds, 0.34% hits. AID 449763;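 active = at 10 µM dose, activation of 40% or more, normalized to positive control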;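 also: 100% = tunicamycin at 10 µg/mL and 0% = DMSO alone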
#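 Test system: CHO CHOP reporter cells. Input: 500 CHO-CHOP cells per well. Medium: F12 with 10% FBS. Technique: luciferase luminescence. Measure: percent activation relative to tunicamycin control. Dosing: 10 µM compound, 0.5% DMSO. Timing: 16-18 h cell attachment, then 6 h compound exposure, 37 °C.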
# MC4R ag barr: human MC4R agonism via beta-arrestin. P32245. U2OS MC4R beta-arrestin complementation, luminescence; percent of melanotan II response, DMSO zero. activation, % at 8.9 µM. 360,000 compounds, 0.98% hits. AID 540308;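 active = activation above a per-plate cutoff, the mean activation of sample wells on that plate plus 3 SD, cut at about 8% in these data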
# Target sequence (P32245 whole entry, looked up): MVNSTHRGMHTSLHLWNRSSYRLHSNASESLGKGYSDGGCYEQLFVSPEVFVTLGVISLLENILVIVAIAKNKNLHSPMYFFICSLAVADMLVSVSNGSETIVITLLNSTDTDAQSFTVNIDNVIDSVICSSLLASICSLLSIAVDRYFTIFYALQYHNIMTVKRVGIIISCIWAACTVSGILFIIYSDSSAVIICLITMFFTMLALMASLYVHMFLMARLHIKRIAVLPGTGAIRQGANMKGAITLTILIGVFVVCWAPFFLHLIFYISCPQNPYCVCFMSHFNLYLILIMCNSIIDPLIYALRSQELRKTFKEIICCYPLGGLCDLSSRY
# A1 inh: inhibitors of the anti-apoptotic protein A1, read as caspase activation; 330,000 compounds, 0.066% hits; caspase activation, % (test concentration not listed); MEF A1-2A-BIM cells, Caspase-Glo 3/7 luminescence, 3 h; percent of clofoctol response, vehicle zero;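 active = over half of replicate activation scores above 10%, or exactly half above 10 with the replicate mean above 10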
# UPR XBP1 act: activators of adaptive arm of unfolded protein response (XBP1); activation, % at 20 µM; CHO-XBP1 luciferase reporter, IRE1-XBP1 UPR activation, luminescence; percent of tunicamycin response, DMSO as zero; 330,000 compounds, 0.33% hits;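 active = versus positive control, 20 µM dose yields 30% or more activation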;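 also: 100% = tunicamycin at 10 µg/mL and 0% = DMSO only wells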
#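 incubation = overnight seeding at 37 °C, 6 h compound treatment at 37 °C | assay system = CHO-XBP1 cells stably carrying IRE1-XBP1-driven luciferase reporter | input = 1000 cells per well | detection = luciferase luminescence | dosing = single point, 20 µM final compound, 1% DMSO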
# MC4R antagonist: blocks human MC4R cAMP signaling | P32245 | MC4R-expressing cells, MTII-stimulated cAMP, LANCE TR-FRET | inhibition, % at 6.5 µM | 360,000 compounds, 0.48% hits | AID 540295;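 active = inhibition above its plate's cutoff, the mean of tested wells on that plate plus 3 SD, cut at about 29% in these data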;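 also: 0% = Melanotan II alone and 100% = Melanotan II plus saturating MCL0020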
#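 Test system: U2OS cells stably expressing human melanocortin 4 receptor (MC4R); also added: Melanotan II challenge; compound: 6.5 µM single dose; timing: 30-min compound preincubation, 1-h Melanotan II challenge, 1-h detection, room temperature; signal: Eu-cAMP/anti-cAMP TR-FRET, emission 671 nm; repeats: one well per compound, no replicates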
# Starred values were filed as active, the others as inactive; / = no result given. An excerpt weighted towards active compounds, which were near 2% of everything screened.
SMILES,CHOP UPR activ,MC4R ag barr,A1 inh,UPR XBP1 act,MC4R antagonist
Cc1ccc(NN=C2c3ccccc3-c3ccccc32)cc1,5,8.4*,-1,-4,14
O=c1/c(=C\c2ccc(O)cc2)sc2nc(-c3ccccc3)c(-c3ccccc3)n12,3,-2,0,0,3
Cn1c(/C=C/c2ccc(Cl)cc2)nc2ccccc2c1=O,6,9.0*,-1,1,-1
Cc1ccc(-n2nc3c([n+]2[O-])CCc2c-3no[n+]2[O-])cc1,-1,-2,0,-6,24
CCOC(=O)CSc1nc(N)c(C#N)c(-c2ccc(OCC)cc2)c1C#N,-1,9.4*,-1,0,23
CC1CCCCC1NCC(=O)Nc1ccccc1-c1ccccc1 (centres undefined),4,9.5*,0,-1,11
CC1=NOC(=O)/C1=C\c1ccc(-c2ccc(Cl)c(C(=O)O)c2)o1,-1,1,/,-4,-4
O=C(CSc1ccc(Cl)cc1)Nc1ccc(N2CCN(C(=O)c3ccc(Cl)cc3)CC2)cc1,20,14*,1,12,16
COc1ccc(CN2C[C@@H](CO)O[C@@H](n3cnc4c(N5CCOCC5)ncnc43)C2)cc1,/,0,/,/,7
Oc1c(C=Nc2cccc3cccnc23)sc2ccccc12,59*,/,-8,39*,/
CC(=O)NC12CC3CC(C1)CC(C(=O)Nc1cccc(S(=O)(=O)N4CCCCCC4)c1)(C3)C2,/,-2,/,/,5
O=c1[nH]c2ccccc2c2ccc(Cl)cc12,/,8.5*,/,/,-6
Cc1cc(=O)[nH]c2nc3ccccc3n12,/,-3,/,/,5
O=C(Nc1nccs1)c1sc2cc(Cl)ccc2c1Cl,2,10*,-2,9,1
CC(/C=N/NC(=O)c1cccnc1)=C\c1ccccc1,3,-2,-2,2,-6
Cc1[nH]nc(-c2ccc(O)cc2O)c1Oc1ccccc1,1,1,0,-1,-13
C#Cc1cccc(Nc2nc(NCc3ccccc3)nc3ccsc23)c1,/,-2,/,/,11
COc1ccc(CC(=O)OCC(=O)N2N=C(c3ccccc3)CC2c2ccc(OC)cc2)cc1 (centres undefined),1,-2,-3,-1,7
CCn1cc(/C=C(\NC(=O)c2ccccc2F)C(=O)N2CCN(C)CC2)c2ccccc21,/,0,/,/,-3
ClC(Cl)c1nnc(-c2ccccc2)c(-c2c[nH]c3ccccc23)n1,1,8,1,-1,-4
O=C(NC(c1ccccc1)c1cnccn1)C1CCN(CCOc2ccc(Cl)cc2Cl)CC1 (centres undefined),/,1,/,/,0
O=[N+]([O-])c1cnc(Sc2ccncn2)s1,-9,-4,-3,-10,35*
COc1ccccc1CCCNC(=O)C1CCC(=O)N(Cc2ccccc2F)C1 (centres undefined),4,2,8.6*,4,-6
O=C(NCc1cc(Cl)cc(Cl)c1)c1ccc2sc([C@H]3C[C@H](O)[C@@H](CO)O3)nc2c1,/,0,/,/,-3
C[C@@H]1CN([C@H](C)CO)C(=O)CCCn2nncc2CO[C@@H]1CN(C)S(=O)(=O)c1ccc2ccccc2c1,/,0,/,/,11
SMILES,CHOP UPR activ,MC4R ag barr,A1 inh,UPR XBP1 act,MC4R antagonist
CCN(CC)Cc1c(C(=O)N/N=C/c2cccc3ccccc23)nnn1-c1nonc1N,0,2,0,1,8
O=C(C1=NN(c2ccccc2)C2C(=O)N(c3ccccc3Cl)C(=O)C12)c1ccccc1 (centres undefined),/,9.1*,0,/,14
O=C(CCC(=O)N1CCN(c2ccccc2F)CC1)N1CCN(c2ccccc2)CC1,0,1,9.4*,-6,-4
CC(C)NS(=O)(=O)c1ccc(NC(=O)C(C)OC(=O)CCC2CCCC2)cc1 (centres undefined),1,8.4*,0,-5,9
COc1ccc(CN(C(=O)c2snc(C(N)=O)c2N)C(C(=O)NC2CCCC2)c2ccc(OC)c(OC)c2)cc1 (centres undefined),2,1,1,-7,0
CCc1nc2ccc(C(=O)Nc3ccc(NC(C)=O)cc3)cn2c1N(CCC(C)C)CCN(C)C,/,0,/,/,2
CC(C)=CCN1CCN(CCC2=C(C)CCCC2(C)C)CC1CCO (centres undefined),2,-2,1,2,1
Cc1ccc(S(=O)(=O)N2CCN(C3CC(=O)N(CCc4ccccc4)C3=O)CC2)cc1C (centres undefined),1,3,0,1,12
COc1c(C(CC(C)C)OC(C)=O)ccc2c1C(=O)OCc1cc(C)cc(O)c1O2 (centres undefined),4,8.6*,-1,0,7
C=CCn1c(SCC(=O)N2CCN(c3ccccc3)CC2)nc2c([nH]c3ccccc32)c1=O,21,0,0,73*,-53
Cc1noc(C)c1C(=O)N1CCC1(C)C(=O)NS(=O)(=O)c1cccc(F)c1 (centres undefined),/,1,/,/,17
COc1cc(CNC(=O)c2cc(-c3cc(Cl)ccc3C)n[nH]2)cc(OC)c1,/,-1,/,/,8
COC(=O)C1=C(C)N(Cc2ccccc2)C(=NCc2cccc(C(F)(F)F)c2)N[C@H]1c1cccc(F)c1,12,13*,-1,9,9
O=C(CCc1nc2sc3c(c2c(=O)[nH]1)CCCC3)Nc1cccc(Cl)c1,1,8.3*,0,-2,-1
Cc1ccc([C@H]2N[C@]3(CCCN(Cc4ccc(Br)cc4)C3=O)[C@H]3C(=O)N(Cc4ccccc4)C(=O)[C@@H]23)cc1,/,0,/,/,12
Cc1c(C(=O)N/N=C/c2cccc(O)c2)nnn1-c1nonc1N,3,-4,0,-1,13
O=C(NCc1ccc(F)cc1)c1cc(C2CCCN(S(=O)(=O)c3ccccc3)C2)on1 (centres undefined),/,-3,/,/,-2
C=C1/C=C(\C)[C@](C)(O)C[C@H](O)CC(=O)[C@H](O)[C@@H](O)[C@H](C)C[C@H](C)OC(=O)/C(C)=C/CC/C=C/[C@@H]2O[C@H]2C[C@H](C)C1,20,/,15*,9,/
CN(C)c1ccc(NC(=O)Cn2ncn3c(cc4ccccc43)c2=O)cc1,2,0,0,0,5
CCc1nc2ccc(C(=O)NCCOc3ccc(OC)cc3)cn2c1N(CCC(C)C)CCN(C)C,/,-2,/,/,1
COc1ccc(OC)c(/C=C2/Sc3ccccc3C2=O)c1,5,9.5*,1,0,9
CCn1c2ccccc2c(=O)c2ccccc21,0,-1,0,1,5
COc1cc(C(=O)NC(c2ccccc2)c2ccccc2)cc(OC)c1OC,2,9.4*,1,-5,8
CC(=O)N1CCc2cc(S(=O)(=O)C(C)CC(=O)NCc3ccco3)ccc21 (centres undefined),/,0,/,/,12
CCC(C)(C)n1nnnc1C(c1ccc(O)c(OC)c1)N1CCc2ccccc2C1 (centres undefined),42*,1,1,-5,27
CCc1ccc(N(C(=O)c2snc(C(N)=O)c2N)C(C(=O)NC2CCCC2)c2ccco2)cc1 (centres undefined),2,0,-1,-4,2
CCOc1ccc(/C=C/C(=O)Nc2ccc(N3CCOCC3)cc2)cc1,-1,8.9*,1,3,8
CCCCN(C)c1c(C)nc2ccc(C(=O)Nc3ccc(OC)c(OC)c3)cn12,/,0,/,/,2
